pIC50: −log10 of the molar value.
What was measured:
[1] = tested on: Mus musculus; assay: Antiobesity activity in C57BL/6 mouse assessed as inhibition of body weight gain at 50 mg/kg, ip measured after 2 to 12 hrs relative to vehicle-treated control; format: functional; conditions: C57BL/6, ip, route intraperitoneal
[2] = tested on: Mus musculus; assay: Antiobesity activity in C57BL/6 mouse assessed as inhibition of food intake at 50 mg/kg, ip measured after 2 to 12 hrs relative to vehicle-treated control; format: functional; conditions: C57BL/6, ip, route intraperitoneal
Procedure, shortened: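 Male mice were acclimated 1 week at 23 ± 3 °C and 50 ± 20% humidity, then fasted 24 h. They were dosed once intraperitoneally with vehicle or compound: 50 mg/kg in C57BL/6, or 12.5, 25 or 50 mg/kg in B6.V-Lep^ob/J. Food intake was measured at 2, 6 and 12 h versus vehicle control.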

[3] = biological target: T1, 5-hydroxytryptamine receptor 2A (Homo sapiens, UniProt P28223); assay: Antagonist activity at serotonin-activated human recombinant 5HT-2A receptor expressed in HEK293 cells assessed as decrease in intracellular calcium level after 5 mins measured for 1 min by fluorescence assay; format: functional, cell-based; conditions: read-out: EC50 (the source's name)
Procedure, shortened: (§1)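 Cells were washed with HBSS/20 mM HEPES, then loaded 50 min with Fluo-4 NW dye in HBSS with 2.5 mM probenecid. Compound was added for 5 min at 37 °C, then serotonin; fluorescence followed 1 min. Run in duplicate or quadruplicate, repeated several times; IC50 by nonlinear regression.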

[4] = biological target: T2, 5-hydroxytryptamine receptor 2C (Homo sapiens, UniProt P28335); assay: Antagonist activity at serotonin-activated human recombinant 5HT-2C receptor expressed in HEK293 cells assessed as decrease in intracellular calcium level after 5 mins measured for 1 min by fluorescence assay; format: functional, cell-based; conditions: read-out: EC50 (the source's name)
T2 sequence (P28335 whole entry): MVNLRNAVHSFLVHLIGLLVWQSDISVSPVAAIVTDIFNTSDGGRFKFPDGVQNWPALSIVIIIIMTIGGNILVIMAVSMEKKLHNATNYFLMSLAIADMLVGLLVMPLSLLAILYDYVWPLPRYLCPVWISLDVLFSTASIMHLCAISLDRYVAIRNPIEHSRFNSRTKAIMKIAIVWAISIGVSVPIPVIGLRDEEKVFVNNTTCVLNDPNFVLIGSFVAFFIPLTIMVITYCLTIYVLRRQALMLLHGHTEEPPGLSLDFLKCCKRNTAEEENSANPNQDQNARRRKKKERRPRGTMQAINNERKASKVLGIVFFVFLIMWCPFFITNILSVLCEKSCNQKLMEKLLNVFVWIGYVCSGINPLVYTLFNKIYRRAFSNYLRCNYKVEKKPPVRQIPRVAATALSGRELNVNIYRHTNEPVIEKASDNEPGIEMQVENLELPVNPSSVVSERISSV
Procedure, shortened: as §1, with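 “Intracellular calcium read on HEK293 cells stably expressing human receptor, seeded 10,000 cells/well and grown 24 h at 37 °C, 5% CO2. Cells” for “Cells”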

[5] = biological target: T1, 5-hydroxytryptamine receptor 2A; assay: Displacement of [3H]-ketanserin from human recombinant 5HT-2A receptor expressed in CHOK1 cell membranes after 60 mins; parameters: species or system CHO-K1
Procedure, shortened: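 Buffer was 50 mM Tris-HCl pH 7.4 with 5 mM CaCl2 and 0.1% ascorbic acid. Test compound added at a range of concentrations.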

[6] = biological target: T2, 5-hydroxytryptamine receptor 2C; assay: Displacement of [3H]-mesulergine from human recombinant 5HT-2C receptor expressed in CHOK1 cell membranes after 30 mins; parameters: species or system CHO-K1
Procedure, shortened: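 Frozen CHO-K1 membranes expressing recombinant human 5-HT2C incubated with 1 nM [3H]mesulergine in 50 mM Tris-HCl pH 7.4 containing 0.1% ascorbic acid and pargyline. Mianserin defined nonspecific binding.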

[7] = tested on: Mus musculus; assay: Antiobesity activity in C57BL/6 mouse assessed as inhibition of food intake at 5.6 mg/kg, ip measured after 2 to 12 hrs relative to vehicle-treated control; format: functional; conditions: C57BL/6, ip, route intraperitoneal
Procedure, shortened: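 Male C57BL/6 mice acclimated 1 week (23 ± 3 °C, 50 ± 20% humidity), fasted 24 h, then given intraperitoneal vehicle or drug. Food intake measured over intervals of 2, 6 and 12 h and compared with vehicle control.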

[8] = biological target: D(2) dopamine receptor (Homo sapiens, UniProt P14416); assay: Displacement of [3H]-methylspiperone from dopamine D2L receptor (unknown origin) after 60 mins
Procedure, shortened: (§2)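 Receptor membranes incubated at 27 °C, 60 min for D2L and 30 min for D3, with [3H]methylspiperone (0.2 nM for D2L, 0.25 nM for D3) and test compound at a range of concentrations. Buffer was 50 mM Tris-HCl pH 7.4, 10 mM MgCl2, 1 mM EDTA, 120 mM NaCl. Nonspecific binding defined with haloperidol (D2) or GR103691 (D3). IC50 obtained by nonlinear regression.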

[9] = biological target: D(3) dopamine receptor (Homo sapiens, UniProt P35462); assay: Displacement of [3H]-methylspiperone from dopamine D3 receptor (unknown origin) after 30 mins; procedure, shortened: as §2
[10] = Displacement of [3H]-YM-09151-2 from cloned dopamine D4.2 receptor (unknown origin) expressed in Sf9 cells after 60 mins; parameters: species or system Homo sapiens
Procedure, shortened: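 Sf9 membranes with cloned D4.2 receptor incubated with 0.2 nM [3H]YM-09151-2 for 60 min at 27 °C in 50 mM Tris-HCl pH 7.4, 5 mM MgCl2, 5 mM EDTA, 5 mM KCl, 1.5 mM CaCl2. Clozapine defined nonspecific binding. Filtered on glass-fiber filters presoaked in 0.3% PEI.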

[11] = biological target: 5-hydroxytryptamine receptor 6 (Homo sapiens, UniProt P50406); assay: Displacement of [3H]-LSD from human recombinant 5HT-6 receptor expressed in CHOK1 cell membranes after 60 mins; parameters: species or system CHO-K1
Procedure, shortened: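 CHO-K1 membranes expressing human 5-HT6 incubated with 1 nM [3H]LSD for 60 min at 27 °C in 50 mM Tris-HCl pH 7.4 containing 4 mM CaCl2 and 0.1% ascorbic acid. Terminated by filtration on glass-fiber filters presoaked in 0.5% PEI. Methiothepin defined nonspecific binding.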

[12] = biological target: 5-hydroxytryptamine receptor 7 (Homo sapiens, UniProt P34969); assay: Displacement of [3H]-LSD from human recombinant 5HT-7 receptor expressed in CHOK1 cell membranes after 120 mins; parameters: species or system CHO-K1
Procedure, shortened: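 CHO-K1 membranes expressing human 5-HT7 incubated with 3 nM [3H]LSD for 120 min at 27 °C in 50 mM Tris-HCl pH 7.4, 10 mM MgSO4, 0.5 mM EDTA. Filtered on glass-fiber filters presoaked in 0.3% PEI. Methiothepin defined nonspecific binding.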

[13] = biological target: T3, 5-hydroxytryptamine receptor 1A (Homo sapiens, UniProt P08908); assay: Displacement from [3H]8-OH-DPAT from human recombinant 5HT-1A receptor expressed in HEK293 cells after 120 mins; format: cell-based
T3 sequence (P08908 whole entry): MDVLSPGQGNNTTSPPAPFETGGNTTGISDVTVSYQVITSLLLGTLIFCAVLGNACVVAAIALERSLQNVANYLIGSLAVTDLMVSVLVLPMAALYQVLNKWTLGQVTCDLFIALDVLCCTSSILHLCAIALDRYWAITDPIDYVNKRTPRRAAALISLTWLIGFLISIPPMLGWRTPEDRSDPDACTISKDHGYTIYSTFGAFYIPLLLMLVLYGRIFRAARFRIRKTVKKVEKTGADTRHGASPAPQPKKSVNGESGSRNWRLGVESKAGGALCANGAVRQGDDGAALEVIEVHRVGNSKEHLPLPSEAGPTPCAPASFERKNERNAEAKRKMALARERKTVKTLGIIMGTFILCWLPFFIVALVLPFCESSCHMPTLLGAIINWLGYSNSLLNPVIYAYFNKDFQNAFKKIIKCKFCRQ
Procedure, shortened: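 Membranes from HEK293-EBNA cells stably expressing recombinant human 5-HT1A. Incubated with 2 nM [3H]8-OH-DPAT and test compound at a range of concentrations in 50 mM Tris-HCl pH 7.4 with 5 mM MgSO4.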

[14] = biological target: T4, Alpha-1A adrenergic receptor (Homo sapiens, UniProt P35348); assay: Binding affinity to adrenergic alpha1A receptor (unknown origin)
T4 sequence (P35348 whole entry): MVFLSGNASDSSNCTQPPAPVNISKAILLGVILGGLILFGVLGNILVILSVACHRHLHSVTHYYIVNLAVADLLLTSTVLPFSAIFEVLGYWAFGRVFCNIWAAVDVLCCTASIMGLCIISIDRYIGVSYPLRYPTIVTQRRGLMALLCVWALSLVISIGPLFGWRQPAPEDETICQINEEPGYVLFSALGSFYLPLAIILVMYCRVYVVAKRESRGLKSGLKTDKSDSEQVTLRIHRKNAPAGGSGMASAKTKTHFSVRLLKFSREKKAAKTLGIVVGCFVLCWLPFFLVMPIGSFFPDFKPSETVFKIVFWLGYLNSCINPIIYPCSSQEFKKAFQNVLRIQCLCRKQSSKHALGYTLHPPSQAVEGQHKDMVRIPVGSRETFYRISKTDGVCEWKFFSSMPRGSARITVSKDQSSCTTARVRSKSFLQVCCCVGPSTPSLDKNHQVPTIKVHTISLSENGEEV

[15] = biological target: T5, Alpha-2A adrenergic receptor (Homo sapiens, UniProt P08913); assay: Binding affinity to adrenergic alpha2A receptor (unknown origin)
T5 sequence (P08913 whole entry): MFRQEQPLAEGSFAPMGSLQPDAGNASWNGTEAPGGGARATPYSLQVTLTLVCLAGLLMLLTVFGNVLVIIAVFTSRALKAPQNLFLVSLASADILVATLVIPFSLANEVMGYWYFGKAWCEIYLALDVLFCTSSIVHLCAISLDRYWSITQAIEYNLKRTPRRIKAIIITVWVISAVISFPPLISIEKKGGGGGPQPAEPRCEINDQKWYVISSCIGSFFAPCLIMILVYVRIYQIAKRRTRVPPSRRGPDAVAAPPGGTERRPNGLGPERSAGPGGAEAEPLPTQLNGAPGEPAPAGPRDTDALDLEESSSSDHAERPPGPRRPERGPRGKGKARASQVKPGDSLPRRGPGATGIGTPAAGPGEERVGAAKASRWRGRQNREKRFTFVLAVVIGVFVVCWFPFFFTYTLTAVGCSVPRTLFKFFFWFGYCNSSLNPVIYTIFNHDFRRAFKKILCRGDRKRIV

[16] = organism: Homo sapiens; assay: Selectivity ratio of IC50 for human recombinant 5HT-2B receptor to IC50 for human recombinant 5HT-2C receptor
[17] = biological target: 5-hydroxytryptamine receptor 2B (Homo sapiens, UniProt P41595); assay: Displacement of […] from human recombinant 5HT-2B receptor
[18] = organism: Homo sapiens; assay: Selectivity ratio of IC50 for human recombinant 5HT-2B receptor to IC50 for human recombinant 5HT-2A receptor

Sequence of D(3) dopamine receptor (P35462 whole entry): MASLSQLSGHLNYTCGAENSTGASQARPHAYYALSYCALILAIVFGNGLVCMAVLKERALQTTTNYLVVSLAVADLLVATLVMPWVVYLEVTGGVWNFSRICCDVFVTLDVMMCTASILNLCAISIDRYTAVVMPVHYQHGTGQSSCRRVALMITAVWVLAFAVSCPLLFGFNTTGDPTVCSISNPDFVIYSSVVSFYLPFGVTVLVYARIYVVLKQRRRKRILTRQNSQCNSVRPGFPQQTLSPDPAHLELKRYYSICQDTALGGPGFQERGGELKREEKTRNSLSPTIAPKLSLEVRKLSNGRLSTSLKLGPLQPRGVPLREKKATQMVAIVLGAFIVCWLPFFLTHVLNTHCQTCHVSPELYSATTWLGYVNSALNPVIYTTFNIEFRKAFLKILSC
Sequence of 5-hydroxytryptamine receptor 6 (P50406 whole entry): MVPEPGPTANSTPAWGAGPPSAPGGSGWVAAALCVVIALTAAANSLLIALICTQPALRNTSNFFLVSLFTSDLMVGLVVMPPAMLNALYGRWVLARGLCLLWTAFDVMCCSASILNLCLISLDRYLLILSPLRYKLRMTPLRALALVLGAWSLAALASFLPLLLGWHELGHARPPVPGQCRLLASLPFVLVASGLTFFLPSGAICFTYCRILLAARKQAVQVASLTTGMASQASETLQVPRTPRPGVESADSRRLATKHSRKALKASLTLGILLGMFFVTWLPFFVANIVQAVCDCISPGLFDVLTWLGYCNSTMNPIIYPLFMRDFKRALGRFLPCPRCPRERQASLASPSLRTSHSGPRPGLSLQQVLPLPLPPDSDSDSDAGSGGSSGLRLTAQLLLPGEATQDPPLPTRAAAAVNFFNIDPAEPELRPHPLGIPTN
Sequence of 5-hydroxytryptamine receptor 7 (P34969 whole entry): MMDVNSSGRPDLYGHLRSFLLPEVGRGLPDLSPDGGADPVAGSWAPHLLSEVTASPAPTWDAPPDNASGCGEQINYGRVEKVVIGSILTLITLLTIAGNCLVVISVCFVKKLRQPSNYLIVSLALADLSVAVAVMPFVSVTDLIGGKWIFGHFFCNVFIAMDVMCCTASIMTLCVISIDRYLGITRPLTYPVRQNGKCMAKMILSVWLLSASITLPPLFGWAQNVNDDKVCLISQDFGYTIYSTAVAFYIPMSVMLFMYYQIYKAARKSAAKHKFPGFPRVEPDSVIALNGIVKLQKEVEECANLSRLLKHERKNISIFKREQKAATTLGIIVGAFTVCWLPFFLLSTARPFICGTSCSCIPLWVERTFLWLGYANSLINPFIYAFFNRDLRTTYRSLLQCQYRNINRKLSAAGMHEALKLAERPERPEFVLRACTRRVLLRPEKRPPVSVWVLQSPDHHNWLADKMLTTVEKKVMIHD
Sequence of D(2) dopamine receptor (P14416 whole entry): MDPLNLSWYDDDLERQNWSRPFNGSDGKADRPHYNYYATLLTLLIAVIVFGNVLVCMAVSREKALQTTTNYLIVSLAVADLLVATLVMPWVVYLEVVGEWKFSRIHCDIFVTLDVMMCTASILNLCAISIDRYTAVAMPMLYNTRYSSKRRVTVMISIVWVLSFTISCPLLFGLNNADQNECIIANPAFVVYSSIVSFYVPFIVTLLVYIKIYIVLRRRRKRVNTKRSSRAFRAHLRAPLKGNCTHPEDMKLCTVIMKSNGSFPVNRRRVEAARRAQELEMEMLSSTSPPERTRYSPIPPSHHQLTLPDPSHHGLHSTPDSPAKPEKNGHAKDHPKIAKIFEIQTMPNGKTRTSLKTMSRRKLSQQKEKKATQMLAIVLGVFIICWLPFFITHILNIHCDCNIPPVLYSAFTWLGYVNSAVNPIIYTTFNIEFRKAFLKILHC
T1 sequence (P28223 whole entry): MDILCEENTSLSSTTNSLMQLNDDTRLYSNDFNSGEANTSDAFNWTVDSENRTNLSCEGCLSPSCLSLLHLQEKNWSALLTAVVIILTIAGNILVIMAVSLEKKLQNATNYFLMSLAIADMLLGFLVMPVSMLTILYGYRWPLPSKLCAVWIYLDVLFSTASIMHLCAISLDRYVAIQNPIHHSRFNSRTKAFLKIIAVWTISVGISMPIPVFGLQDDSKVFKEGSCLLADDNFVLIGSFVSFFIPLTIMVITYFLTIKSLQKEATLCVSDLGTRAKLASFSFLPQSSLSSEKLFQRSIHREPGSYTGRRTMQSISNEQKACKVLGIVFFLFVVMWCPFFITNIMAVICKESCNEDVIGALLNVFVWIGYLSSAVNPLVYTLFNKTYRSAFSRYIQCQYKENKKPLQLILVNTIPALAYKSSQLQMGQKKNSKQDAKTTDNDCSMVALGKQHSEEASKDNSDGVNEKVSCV
Sequence of 5-hydroxytryptamine receptor 2B (P41595 whole entry): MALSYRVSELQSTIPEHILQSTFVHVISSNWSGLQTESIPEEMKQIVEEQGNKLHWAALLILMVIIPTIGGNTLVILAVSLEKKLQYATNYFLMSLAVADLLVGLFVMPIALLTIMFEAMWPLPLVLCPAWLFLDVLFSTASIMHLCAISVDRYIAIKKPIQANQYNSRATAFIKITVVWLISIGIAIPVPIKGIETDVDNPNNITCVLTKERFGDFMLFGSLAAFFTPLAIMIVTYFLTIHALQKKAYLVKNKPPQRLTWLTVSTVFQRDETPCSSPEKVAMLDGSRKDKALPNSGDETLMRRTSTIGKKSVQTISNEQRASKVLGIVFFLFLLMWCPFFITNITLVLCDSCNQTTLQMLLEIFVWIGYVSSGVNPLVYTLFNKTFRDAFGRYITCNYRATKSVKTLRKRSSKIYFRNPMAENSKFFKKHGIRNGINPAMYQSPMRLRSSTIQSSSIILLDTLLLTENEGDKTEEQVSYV

Row | Compound | inhibition in vivo at 50 mg/kg [1] [%] | inhibition in vivo at 50 mg/kg [2] [%] | pIC50 [3] | pIC50 [4] | pIC50 [5] | pIC50 [6] | inhibition in vivo at 5.6 mg/kg [7] [%] | pIC50 [8] | pIC50 [9] | pIC50 [10] | pIC50 [11] | pIC50 [12] | pIC50 [13] | pIC50 [14] | pIC50 [15] | Ratio IC50 [16] | pIC50 [17] | Ratio IC50 [18]
1 | CN1CCN(c2nc3c(c(Nc4ccc(F)cc4)n2)CCNCC3)CC1 | 5.61 | 11 | 6.82 | 5.82 | 6.67 | 6.47 | – | – | – | – | – | – | – | – | – | – | – | –
2 | Clc1cccc(N2CCNCC2)c1 [CHLOROPHENYLPIPERAZINE] | – | – | – | – | – | – | 13.1 | – | – | – | – | – | – | – | – | – | – | –
3 | COc1cccc(Nc2nc(Cc3ccccc3)nc3c2CCNCC3)c1 | 63.9 | 55.8 | 7.11 | 8.04 | 7.07 | 7.43 | – | 6.79 | 6.03 | 6.26 | 7.52 | 6.30 | 6.08 | – | – | – | – | –
4 | Fc1cccc(Nc2nc(Cc3ccccc3)nc3c2CCNCC3)c1 | 68.9 | 69.4 | 7.55 | – | 8.31 | 7.88 | – | 7.20 | 6.17 | 6.13 | 7.65 | 5.98 | 5.90 | – | – | – | – | –
5 | c1ccc(Cc2nc3c(c(Nc4ccccc4)n2)CCNCC3)cc1 | 71.8 | 64.2 | – | – | 8.57 | 8.70 | – | 6.83 | 6.57 | 6.95 | 7.43 | 5.81 | 6.40 | 5.86 | < 5.00 | 44.9 | 7.05 | 33.1
